Reference: ChEMBL document CHEMBL1148393, “SAR studies of dihydro-beta-agarofuran sesquiterpenes as inhibitors of the multidrug-resistance phenotype in a Leishmania tropica line overexpressing a P-glycoprotein-like transporter” (J Med Chem, 2004)

How the values were obtained:
Type in all cases: functional
[1] = system: Leishmania tropica; assay: Percentage of growth inhibition of multidrug resistance Leishmania tropica Lines at 3 uM
Outline: (§1)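 Log-phase MDR promastigotes were plated at 3 × 10⁵ cells/well in RPMI 1640-modified medium with 20% FBS and 150 µM DNM. Sesquiterpenes (DMSO stocks diluted in medium) were added and cells kept 72 h at 28 °C. MTT was added for 4 h, formazan dissolved in 20% SDS and A540 read. Growth inhibition is relative to DNM-treated controls without modulator.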

[2] = system: Leishmania tropica; assay: Percentage of growth inhibition of multidrug resistance Leishmania tropica Lines at 1 uM.; outline: as §1
[3] = system: Leishmania tropica; assay: Percentage of growth inhibition of multidrug resistance Leishmania tropica Lines at 15 uM; outline: as §1
[4] = system: Leishmania tropica; assay: Percentage of growth inhibition of wild type Leishmania tropica Lines at 7 uM.
Outline: (§2)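 Intrinsic toxicity on the wild-type L. tropica LRC clone, with no DNM present. Log-phase promastigotes were plated at 3 × 10⁵ cells/well in RPMI 1640-modified medium with 20% FBS, with sesquiterpene diluted from DMSO stocks, for 72 h at 28 °C. MTT was added for 4 h, then 20% SDS, and A540 read. Percent growth inhibition is taken against untreated control absorbance.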

[5] = system: Leishmania tropica; assay: Percentage of growth inhibition of wild type Leishmania tropica Lines at 3 uM.; outline: as §2
[6] = system: Leishmania tropica; assay: (§3) Percentage of growth inhibition of wild type Leishmania tropica lines at 15 uM
Outline: (§4)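 WT L. tropica LRC-strain promastigotes (log phase, RPMI 1640-modified medium + 20% heat-inactivated FBS, 28 °C) seeded at 3 × 10⁵ cells/well and exposed without DNM to sesquiterpenes diluted from DMSO stocks. After 72 h at 28 °C, MTT (5 mg/mL in PBS) was added for 4 h, formazan dissolved in 20% SDS, A540 read. Growth inhibition (%) calculated relative to untreated control absorbance.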

[7] = system: Leishmania tropica; assay: Percent growth inhibition of wild type Leishmania tropica at 1 uM; outline: as §2
[8] = system: Leishmania tropica; assay: Percentage of growth inhibition of multidrug resistance Leishmania tropica Lines at 7 uM.; outline: as §1
[9] = system: Leishmania tropica; assay: Percentage of growth inhibition of multidrug resistance Leishmania tropica Lines at 7 uM; Value ranges from 0 to 6%; outline: as §1
[10] = system: Leishmania tropica; assay: as §3; outline: as §2; remark: listed apart in the source
[11] = system: Leishmania tropica; assay: Percentage of growth inhibition of multidrug resistance Leishmania tropica Lines at 3 uM.; outline: as §1
[12] = system: Leishmania tropica; assay: Percentage of growth inhibition of multidrug resistance Leishmania tropica Lines at 1 uM; outline: as §1
[13] = system: Leishmania tropica; assay: Percentage of growth inhibition of wild type Leishmania tropica Lines at 7 uM; outline: as §4
[14] = system: Leishmania tropica; assay: Percentage of growth inhibition of wild type Leishmania tropica Lines at 3 uM; outline: as §4

Structure (SMILES)	inhibition at 3 µM [1]	inhibition at 1 µM [2]	inhibition at 15 µM [3]	inhibition at 7 µM [4]	inhibition at 3 µM [5]	inhibition at 15 µM [6]	inhibition at 1 µM [7]	inhibition at 7 µM [8]	inhibition at 7 µM [9]	inhibition at 15 µM [10]	inhibition at 3 µM [11]	inhibition at 1 µM [12]	inhibition at 7 µM [13]	inhibition at 3 µM [14]
CC(=O)O[C@H]1[C@@H](OC(=O)c2ccccc2)C[C@](C)(O)C23OC(C)(C)C(C[C@H](OC(=O)c4ccco4)[C@]12C)[C@H]3O (stereo partly specified)	11.1%	< 6%	81.9%	< 6%	< 6%	8%	< 6%	41.1%						
CC(=O)O[C@H]1C[C@](C)(O)C23OC(C)(C)C(C[C@H](OC(=O)c4ccco4)[C@]2(C)[C@H]1OC(C)=O)[C@H]3O (stereo partly specified)		< 6%	10.9%	< 6%	< 6%		< 6%		6%	< 6%	< 6%			
CC(=O)O[C@H]1C[C@](C)(O)C23OC(C)(C)C(C[C@H](OC(=O)c4ccco4)[C@]2(C)[C@H]1OC(C)=O)[C@H]3OC(=O)C(C)(C)C (stereo partly specified)	44.5%		96.7%	< 6%	< 6%		< 6%	82.5%		< 6%		18.1%		
CC(=O)O[C@H]1CC[C@](C)(O)C23OC(C)(C)C(C[C@H](OC(=O)c4ccco4)[C@]12C)[C@H]3OC(=O)c1ccco1 (stereo partly specified)	66.9%		89.9%			24.6%	< 6%	89%				20.3%	16.4%	14.8%
CC(=O)O[C@H]1C[C@](C)(O)C23OC(C)(C)C(C[C@H](OC(=O)c4ccco4)[C@]2(C)[C@H]1OC(C)=O)[C@H]3OC(=O)C(F)(F)F (stereo partly specified)		< 6%	7.1%	< 6%	< 6%		< 6%		6%	< 6%	6%			
CCCCCCCCCCCC(=O)O[C@@H]1C2C[C@H](OC(=O)c3ccco3)[C@]3(C)[C@@H](OC(C)=O)[C@@H](OC(C)=O)C[C@](C)(O)C13OC2(C)C (stereo partly specified)	8.8%	< 6%	80.5%	< 6%	< 6%		< 6%	29.2%		< 6%				
CC(=O)O[C@H]1[C@@H](OC(=O)c2ccco2)C[C@](C)(O)C23OC(C)(C)C(C[C@H](OC(=O)c4ccco4)[C@]12C)[C@H]3OC(=O)c1ccco1 (stereo partly specified)	52.9%		93.5%			23.4%	< 6%	86.2%				10%	18.1%	13.8%
CC(=O)O[C@H]1[C@@H](OC(=O)c2ccccc2)C[C@](C)(O)C23OC(C)(C)C(C[C@H](OC(=O)c4ccco4)[C@]12C)[C@H]3OC(=O)C(F)(F)F (stereo partly specified)		< 6%	36.9%	< 6%	< 6%		< 6%	9.7%		< 6%	< 6%			
CC(=O)O[C@H]1C[C@](C)(O)C23OC(C)(C)C(C[C@H](OC(=O)c4ccco4)[C@]2(C)[C@H]1OC(C)=O)[C@H]3OC(C)=O (stereo partly specified)		< 6%	50.6%	< 6%	< 6%		< 6%	17.1%		< 6%	< 6%			
CC(=O)O[C@H]1[C@@H](OC(=O)c2ccccc2)C[C@](C)(O)C23OC(C)(C)C(C[C@H](OC(=O)c4ccco4)[C@]12C)[C@H]3OC(=O)C(C)(C)C (stereo partly specified)		< 6%	77.6%	< 6%	< 6%		< 6%	25.9%		< 6%	11.2%			
COc1ccc(C(=O)O[C@@H]2C3C[C@H](OC(=O)c4ccco4)[C@]4(C)[C@@H](OC(C)=O)[C@@H](OC(C)=O)C[C@](C)(O)C24OC3(C)C)cc1 (stereo partly specified)	35.4%		98.4%	< 6%	< 6%	17.2%	< 6%	85%				11.9%		
CC(=O)O[C@@H]1C2C[C@H](OC(=O)c3ccco3)[C@]3(C)[C@@H](OC(C)=O)[C@@H](OC(=O)c4ccccc4)C[C@](C)(O)C13OC2(C)C (stereo partly specified)		< 6%	45%	< 6%	< 6%		< 6%	14.3%		< 6%	6%			
CC(=O)O[C@H]1C[C@](C)(O)C23OC(C)(C)C(C[C@H](OC(=O)c4ccco4)[C@]2(C)[C@H]1OC(C)=O)[C@H]3OC(=O)c1ccc([N+](=O)[O-])cc1 (stereo partly specified)		< 6%	59.5%	< 6%	< 6%		< 6%	15.5%		< 6%	6%			
CCCCCCCCCCCC(=O)O[C@@H]1C2C[C@H](OC(=O)c3ccco3)[C@]3(C)[C@@H](OC(C)=O)[C@@H](OC(=O)c4ccccc4)C[C@](C)(O)C13OC2(C)C (stereo partly specified)		< 6%	9.2%	< 6%	< 6%		< 6%		6%	< 6%	6%			
CC(=O)O[C@H]1[C@@H](O)C[C@](C)(O)C23OC(C)(C)C(C[C@H](OC(=O)c4ccco4)[C@]12C)[C@H]3OC(=O)c1ccco1 (stereo partly specified)		< 6%	28.7%	< 6%	< 6%		< 6%	9.1%		< 6%	6%			
CC(=O)O[C@H]1[C@@H](OC(=O)c2ccccc2)C[C@](C)(O)C23OC(C)(C)C(C[C@H](OC(=O)c4ccco4)[C@]12C)[C@H]3OC(=O)c1ccco1 (stereo partly specified)	74.8%		92.7%			35.3%	< 6%	93.7%				11.7%	21.4%	16.5%
CC(=O)O[C@H]1[C@@H](OC(=O)c2ccco2)C[C@](C)(O)C23OC(C)(C)C(C[C@H](OC(=O)c4ccco4)[C@]12C)[C@H]3O (stereo partly specified)		< 6%	44.5%	< 6%	< 6%		< 6%	28.5%		< 6%	< 6%			
